Results taken from publication PMC5777231 (Nature, 2017).
Each block holds one compound with its values, some of them ahead of it.

What was measured:
GLUTag cells = assay: GLP-1 release from GLUTag cells; assay type: cell-based, murine; details: equimolar concentrations, 2 hours
Method in brief: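 Murine enteroendocrine GLUTag cells were grown in low-glucose GlutaMAX DMEM with 10% FBS and 1% Pen/Strep, then plated at 50,000 cells/well overnight. Cells were washed twice and preincubated 30 min in Krebs buffer with DPP4 inhibitor. Compounds from 10 mM DMSO stocks were added at 1 µM and 100 µM for 2 h, with DMSO as control. Clarified supernatant was assayed by active GLP-1 immunoassay. Two independent experiments gave 4–6 wells per condition, analysed by ANOVA.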

G2A (GPR132) = molecular target: T1, G2A (GPR132) (Homo sapiens, UniProt Q9UNW8); assay: β-arrestin cell-based orphan GPCR agonist assay
T1 sequence (Q9UNW8 1-380): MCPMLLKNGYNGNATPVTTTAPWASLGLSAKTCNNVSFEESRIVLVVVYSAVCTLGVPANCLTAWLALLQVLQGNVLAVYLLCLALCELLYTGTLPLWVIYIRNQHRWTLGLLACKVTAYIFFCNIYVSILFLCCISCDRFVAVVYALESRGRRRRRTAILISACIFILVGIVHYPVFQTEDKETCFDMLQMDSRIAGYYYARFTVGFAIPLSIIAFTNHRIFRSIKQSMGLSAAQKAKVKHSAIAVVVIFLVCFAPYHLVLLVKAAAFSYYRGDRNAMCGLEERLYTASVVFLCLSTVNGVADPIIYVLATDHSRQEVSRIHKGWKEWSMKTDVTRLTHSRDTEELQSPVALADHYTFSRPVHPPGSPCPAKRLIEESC
Method in brief: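 Orphan GPCR panel, DiscoveRx β-arrestin recruitment format, agonist mode. Test compound was screened at 10 µM in singlicate. Follow-up dose-response curves were run in duplicate per dose, and EC50 was derived from them.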

[1] = molecular target: T2, sphingosine-1-phosphate receptor 4 (S1PR4) (Homo sapiens, UniProt O95977); assay: β-arrestin cell-based GPCR agonist assay; details: for activation of / interaction with S1PR4 (in words): GPCR screen
T2 sequence (O95977 1-384): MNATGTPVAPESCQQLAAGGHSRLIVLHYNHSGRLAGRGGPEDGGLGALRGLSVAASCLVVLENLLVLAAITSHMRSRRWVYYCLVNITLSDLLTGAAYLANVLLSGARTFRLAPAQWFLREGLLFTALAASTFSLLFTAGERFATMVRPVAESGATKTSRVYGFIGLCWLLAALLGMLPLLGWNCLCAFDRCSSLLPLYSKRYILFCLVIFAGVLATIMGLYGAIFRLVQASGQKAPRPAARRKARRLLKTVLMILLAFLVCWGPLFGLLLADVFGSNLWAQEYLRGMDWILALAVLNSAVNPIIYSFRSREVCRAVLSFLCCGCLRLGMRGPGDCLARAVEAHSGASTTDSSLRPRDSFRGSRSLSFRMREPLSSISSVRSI

S1PR2 = S1PR2 (Homo sapiens, UniProt O95136); assay: β-arrestin GPCR agonist screen, S1PR2; assay type: cell-based; details: 10 µM ligand
Method in brief: (§1)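 Cell-based β-arrestin recruitment screen, run by a contract lab, at 10 µM ligand in agonist and antagonist modes across 168 GPCRs with known ligands plus 72 orphan GPCRs. Test compounds were bacterial N-acyl amides, taking the most abundant analog of each family from heterologous E. coli expression. Synthetic N-acyl amides were screened the same way.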

S1PR1 = S1PR1 (Homo sapiens, UniProt P21453); assay: β-arrestin GPCR agonist screen, S1PR1; assay type: cell-based; details: 10 µM ligand
Method in brief: as §1

S1PR3 = S1PR3 (Homo sapiens, UniProt Q99500); assay: β-arrestin GPCR agonist screen, S1PR3; assay type: cell-based; details: 10 µM ligand
Method in brief: as §1

GPR119 = molecular target: T3, GPR119 (Homo sapiens, UniProt Q8TDV5); assay: cAMP secondary assay in ACTOne HEK293 cells transfected with GPR119; assay type: cell-based; details: HEK293 cells stably transfected with GPR119 vs not transfected; GPR119 dependent
T3 sequence (Q8TDV5 1-335): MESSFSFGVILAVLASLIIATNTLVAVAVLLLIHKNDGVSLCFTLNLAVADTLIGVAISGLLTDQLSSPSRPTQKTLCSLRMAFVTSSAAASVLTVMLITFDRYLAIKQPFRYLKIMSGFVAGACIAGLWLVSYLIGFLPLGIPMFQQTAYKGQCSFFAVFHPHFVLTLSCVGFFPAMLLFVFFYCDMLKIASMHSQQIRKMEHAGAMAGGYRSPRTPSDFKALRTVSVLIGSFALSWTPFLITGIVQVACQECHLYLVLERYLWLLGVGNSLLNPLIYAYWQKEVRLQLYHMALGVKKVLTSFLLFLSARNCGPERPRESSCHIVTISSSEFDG
Method in brief: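 Orthogonal cAMP read-out used live ACTOne HEK293 cells, which carry a cAMP-sensitive ion channel, read with a membrane potential dye kit. GPR119-transfected cells were compared with parental untransfected cells. Each was exposed to equimolar ligand concentrations, with the endogenous ligand and an ADORA2B agonist as parental-line cAMP control. Relative fluorescence intensity was taken against background. Points were in quadruplicate, SD shown, and EC50 was derived.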

[2] = mice, intravenous delivery; cited from earlier work

S1PR3, sequence (Q99500 whole entry): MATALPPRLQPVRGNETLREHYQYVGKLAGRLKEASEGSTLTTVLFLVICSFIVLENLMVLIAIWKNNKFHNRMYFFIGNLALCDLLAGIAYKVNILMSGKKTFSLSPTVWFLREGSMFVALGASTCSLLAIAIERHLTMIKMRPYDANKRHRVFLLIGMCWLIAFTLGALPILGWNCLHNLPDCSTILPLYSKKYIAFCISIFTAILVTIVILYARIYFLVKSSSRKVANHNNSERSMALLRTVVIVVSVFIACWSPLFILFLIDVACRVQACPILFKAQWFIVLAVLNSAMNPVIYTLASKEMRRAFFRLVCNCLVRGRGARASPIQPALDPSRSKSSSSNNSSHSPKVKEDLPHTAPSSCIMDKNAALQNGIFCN
S1PR1, sequence (P21453 whole entry): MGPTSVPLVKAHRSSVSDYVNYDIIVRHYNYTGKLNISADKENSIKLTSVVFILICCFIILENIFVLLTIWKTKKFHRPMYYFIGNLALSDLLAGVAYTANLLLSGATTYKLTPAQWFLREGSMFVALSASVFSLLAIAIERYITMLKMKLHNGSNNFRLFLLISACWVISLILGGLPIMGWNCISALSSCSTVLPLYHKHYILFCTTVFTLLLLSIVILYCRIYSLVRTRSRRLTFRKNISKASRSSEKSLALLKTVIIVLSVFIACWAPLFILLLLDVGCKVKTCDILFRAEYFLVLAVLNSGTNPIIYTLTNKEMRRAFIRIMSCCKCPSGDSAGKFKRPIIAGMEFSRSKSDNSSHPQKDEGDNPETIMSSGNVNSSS
S1PR2, sequence (O95136 whole entry): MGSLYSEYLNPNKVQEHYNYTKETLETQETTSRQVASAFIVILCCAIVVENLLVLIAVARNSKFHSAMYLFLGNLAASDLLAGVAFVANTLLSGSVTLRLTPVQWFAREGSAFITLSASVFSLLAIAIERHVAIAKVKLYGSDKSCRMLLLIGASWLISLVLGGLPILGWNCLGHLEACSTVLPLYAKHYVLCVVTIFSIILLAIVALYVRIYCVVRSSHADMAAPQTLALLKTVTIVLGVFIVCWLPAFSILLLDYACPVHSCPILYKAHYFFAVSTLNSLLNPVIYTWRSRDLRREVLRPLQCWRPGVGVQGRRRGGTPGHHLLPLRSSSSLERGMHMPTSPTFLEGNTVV

Compound: CCCCCCCC/C=C\CCCCCCCC(=O)OC(CO)CO [2-OG, 2-oleoyl glycerol]
- GLP-1 secretion (GLUTag cells): to the same magnitude

Compound: CCCCCCCCCCCCCC(O)CC(=O)NCC(=O)O (stereo not shown) [N-3-hydroxypalmitoyl glycine]
- activation of G2A (in words) (G2A (GPR132)): activate

Compound: CCCCCCCCCCCCCCCC(=O)N[C@@H](C)C(=O)O [N-palmitoyl alanine]
- activation of G2A (in words) (G2A (GPR132)): activate

Continued, in another order:

- activation of / interaction with S1PR4 (in words) [1]: interact
Compound: CCCCCCCCCCCCCC(O)CC(=O)N[C@@H](CCCCN)C(=O)O (stereo partly shown) [N-3-hydroxypalmitoyl lysine]

- activation of S1PR2 (S1PR2): did not activate
- activation of S1PR1 (S1PR1): did not activate
- EC50 [1]: 32 µM
- activation of / interaction with S1PR4 (in words) [1]: interact
- activation of S1PR3 (S1PR3): did not activate
Compound: CCCCCCCCCCCCCC(O)CC(=O)N[C@@H](CCCN)C(=O)O (stereo partly shown) [N-3-hydroxypalmitoyl ornithine]

- cellular cAMP concentration (in words) (GPR119): increased
Compound: CCCCCCCC/C=C\CCCCCCCC(=O)NCCO [OEA, oleoylethanolamide]
- blood glucose in OGTT [2]: fails to lower blood glucose
- GLP-1 secretion (GLUTag cells): to the same magnitude

- activation of S1PR2 (S1PR2): activates
- activation of S1PR1 (S1PR1): activates
- activation of / interaction with S1PR4 (in words) [1]: activates
- activation of S1PR3 (S1PR3): activates
Compound: CCCCCCCCCCCCC/C=C/[C@@H](O)[C@@H](N)COP(=O)(O)O [S1P, sphingosine-1-phosphate]
